Key:
HepG2 [1] = assay: Antiproliferative activity against human HepG2 cells assessed as reduction in cell growth at 8 uM incubated for 72 hrs by CCK-8 assay relative to control; format: functional
A-375 [2] = assay: Antiproliferative activity against human A-375 cells assessed as reduction in cell growth incubated for 72 hrs by CCK-8 assay; format: functional, cell-based; conditions: A-375, 72 h
Method in brief: (§1)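 IC50 by CCK-8 assay across five solid-tumour lines (HCT116, HepG2, H460, HeLa, A375). Run only for compounds chosen after the single-concentration screen, with CS055 and roscovitine as references.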

NCI-H460 [3] = assay: Antiproliferative activity against human NCI-H460 cells assessed as reduction in cell growth incubated for 72 hrs by CCK-8 assay; format: functional, cell-based; conditions: NCI-H460, 72 h; method in brief: as §1
HepG2 [4] = assay: Antiproliferative activity against human HepG2 cells assessed as reduction in cell growth incubated for 72 hrs by CCK-8 assay; format: functional, cell-based; conditions: HepG2, 72 h; method in brief: as §1
NCI-H460 [5] = assay: Antiproliferative activity against human H460 cells assessed as reduction in cell growth at 8 uM incubated for 72 hrs by CCK-8 assay relative to control; format: functional
HCT-116 [6] = assay: Antiproliferative activity against human HCT-116 cells assessed as reduction in cell growth at 8 uM incubated for 72 hrs by CCK-8 assay relative to control; format: functional
HCT-116 [7] = assay: Antiproliferative activity against human HCT-116 cells assessed as reduction in cell growth at 2 uM incubated for 72 hrs by CCK-8 assay relative to control; format: functional
HCT-116 [8] = assay: Antiproliferative activity against human HCT-116 cells assessed as reduction in cell growth incubated for 72 hrs by CCK-8 assay; format: functional, cell-based; conditions: HCT-116, 72 h; method in brief: as §1
HepG2 [9] = assay: Antiproliferative activity against human HepG2 cells assessed as reduction in cell growth at 2 uM incubated for 72 hrs by CCK-8 assay relative to control; format: functional
NCI-H460 [10] = assay: Antiproliferative activity against human H460 cells assessed as reduction in cell growth at 2 uM incubated for 72 hrs by CCK-8 assay relative to control; format: functional
Histone deacetylase 1 = Histone deacetylase 1 (Homo sapiens, UniProt Q13547); assay: Inhibition of recombinant human HDAC1 at 10 uM using SIRT1 as substrate incubated for 10 mins followed by substrate addition and measured after 30 mins by fluorescence based assay relative to control; conditions: time 40.0 min
Sequence of Histone deacetylase 1 (Q13547 whole entry): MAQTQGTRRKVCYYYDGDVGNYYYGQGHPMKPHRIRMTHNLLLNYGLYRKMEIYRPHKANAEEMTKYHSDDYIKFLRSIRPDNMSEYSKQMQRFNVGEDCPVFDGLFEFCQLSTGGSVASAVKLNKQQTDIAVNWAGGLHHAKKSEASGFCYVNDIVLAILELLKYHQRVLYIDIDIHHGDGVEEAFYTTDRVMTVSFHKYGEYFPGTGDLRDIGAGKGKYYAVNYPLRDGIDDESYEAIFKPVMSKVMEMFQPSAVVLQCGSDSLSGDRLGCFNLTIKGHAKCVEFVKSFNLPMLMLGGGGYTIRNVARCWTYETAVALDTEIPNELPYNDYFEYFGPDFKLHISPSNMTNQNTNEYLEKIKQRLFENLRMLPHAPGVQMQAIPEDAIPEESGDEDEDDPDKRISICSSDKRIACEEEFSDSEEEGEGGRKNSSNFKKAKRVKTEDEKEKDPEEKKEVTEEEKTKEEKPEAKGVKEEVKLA
Method in brief: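 Enzyme inhibition of HDAC1 measured at a single concentration of 10 µM, tested alongside the cell-growth screen.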

HeLa [11] = assay: Antiproliferative activity against human HeLa cells assessed as reduction in cell growth incubated for 72 hrs by CCK-8 assay; format: functional, cell-based; method in brief: as §1
A-375 [12] = assay: Induction of apoptosis in human A-375 cells assessed as early apoptotic cells at 2 uM incubated for 48 hrs by annexin V-FITC and PI staining based flow cytometry (reference value: 1.34 %); format: functional
HCT-116 [13] = assay: Induction of apoptosis in human HCT-116 cells assessed as late apoptotic cells at 2 uM incubated for 48 hrs by annexin V-FITC and PI staining based flow cytometry (reference value: 1.88 %); format: functional
Histone deacetylase 2 = Histone deacetylase 2 (Homo sapiens, UniProt Q92769); assay: Inhibition of recombinant human HDAC2 using FLUOR-DE-LYS-Green as substrate incubated for 10 mins followed by substrate addition and measured after 30 mins by fluorescence based assay
Sequence of Histone deacetylase 2 (Q92769 whole entry): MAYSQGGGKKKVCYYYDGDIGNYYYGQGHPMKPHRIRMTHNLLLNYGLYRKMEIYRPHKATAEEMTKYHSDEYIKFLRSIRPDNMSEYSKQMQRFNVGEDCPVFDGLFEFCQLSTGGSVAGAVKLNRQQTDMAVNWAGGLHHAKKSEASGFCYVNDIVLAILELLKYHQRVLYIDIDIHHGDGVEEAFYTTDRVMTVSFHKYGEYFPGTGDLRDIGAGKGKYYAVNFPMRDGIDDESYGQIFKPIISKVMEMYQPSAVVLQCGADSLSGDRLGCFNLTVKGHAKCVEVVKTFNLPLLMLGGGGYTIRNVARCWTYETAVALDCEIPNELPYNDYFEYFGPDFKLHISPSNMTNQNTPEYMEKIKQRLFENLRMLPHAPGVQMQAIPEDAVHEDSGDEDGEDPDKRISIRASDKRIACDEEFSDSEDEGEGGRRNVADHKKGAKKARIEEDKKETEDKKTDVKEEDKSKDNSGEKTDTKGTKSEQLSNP
Method in brief: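 IC50 values reported as means of at least two separate determinations, expressed as mean ±SD.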

NCI-H460 [14] = assay: Induction of apoptosis in human NCI-H460 cells assessed as late apoptotic cells at 2 uM incubated for 48 hrs by annexin V-FITC and PI staining based flow cytometry (reference value: 6.11 %); format: functional
HCT-116 [15] = assay: Induction of apoptosis in human HCT-116 cells assessed as necrotic cells at 2 uM incubated for 48 hrs by annexin V-FITC and PI staining based flow cytometry (reference value: 0.124 %); format: functional
HeLa [16] = assay: Induction of apoptosis in human HeLa cells assessed as necrotic cells at 2 uM incubated for 48 hrs by annexin V-FITC and PI staining based flow cytometry (reference value: 0.124 %); format: functional
HeLa [17] = assay: Induction of apoptosis in human HeLa cells assessed as late apoptotic cells at 2 uM incubated for 48 hrs by annexin V-FITC and PI staining based flow cytometry (reference value: 0.870 %); format: functional
A-375 [18] = assay: Induction of apoptosis in human A-375 cells assessed as late apoptotic cells at 2 uM incubated for 48 hrs by annexin V-FITC and PI staining based flow cytometry (reference value: 2.24 %); format: functional
HeLa [19] = assay: Induction of apoptosis in human HeLa cells assessed as viable cells at 2 uM incubated for 48 hrs by annexin V-FITC and PI staining based flow cytometry (reference value: 98.5 %); format: functional; conditions: read-out: Activity
NCI-H460 [20] = assay: Induction of apoptosis in human NCI-H460 cells assessed as viable cells at 2 uM incubated for 48 hrs by annexin V-FITC and PI staining based flow cytometry (reference value: 90.4 %); format: functional; conditions: read-out: Activity
HCT-116 [21] = assay: Induction of apoptosis in human HCT-116 cells assessed as early apoptotic cells at 2 uM incubated for 48 hrs by annexin V-FITC and PI staining based flow cytometry (reference value: 4.14 %); format: functional
HeLa [22] = assay: Induction of apoptosis in human HeLa cells assessed as early apoptotic cells at 2 uM incubated for 48 hrs by annexin V-FITC and PI staining based flow cytometry (reference value: 0.528 %); format: functional
NCI-H460 [23] = assay: Induction of apoptosis in human NCI-H460 cells assessed as necrotic cells at 2 uM incubated for 48 hrs by annexin V-FITC and PI staining based flow cytometry (reference value: 0.632 %); format: functional
A-375 [24] = assay: Induction of apoptosis in human A-375 cells assessed as viable cells at 2 uM incubated for 48 hrs by annexin V-FITC and PI staining based flow cytometry (reference value: 96.3 %); format: functional; conditions: read-out: Activity
NCI-H460 [25] = assay: Induction of apoptosis in human NCI-H460 cells assessed as early apoptotic cells at 2 uM incubated for 48 hrs by annexin V-FITC and PI staining based flow cytometry (reference value: 2.88 %); format: functional
A-375 [26] = assay: Induction of apoptosis in human A-375 cells assessed as necrotic cells at 2 uM incubated for 48 hrs by annexin V-FITC and PI staining based flow cytometry (reference value: 0.139 %); format: functional
HCT-116 [27] = assay: Induction of apoptosis in human HCT-116 cells assessed as viable cells at 2 uM incubated for 48 hrs by annexin V-FITC and PI staining based flow cytometry (reference value: 93.9 %); format: functional; conditions: read-out: Activity

Row | IC50 (A-375 [2]) [µM] | IC50 (NCI-H460 [3]) [µM] | IC50 (HepG2 [4]) [µM] | IC50 (HCT-116 [8]) [µM] | inhibition (Histone deacetylase 1) [%] | IC50 (HeLa [11]) [µM] | Structure (SMILES) | inhibition at 8 µM (HepG2 [1]) [%] | inhibition at 8 µM (NCI-H460 [5]) [%] | inhibition at 8 µM (HCT-116 [6]) [%] | inhibition at 2 µM (HCT-116 [7]) [%] | inhibition at 2 µM (HepG2 [9]) [%] | inhibition at 2 µM (NCI-H460 [10]) [%] | also measured
1 | 4.24 | 7.4 | 5.18 | 0.95 | 75.3 | 4.5 | CC1CCN(c2nc(Cl)nc3c2ncn3Cc2ccc(C(=O)Nc3ccccc3N)cc2)CC1 | 65.3 | 40.9 | 78.6 | 70.9 | 1.22 | 11.8 | 
2 | 18.5 | 18.4 | 30.1 | 1.25 | 43.9 | > 20 | Nc1ccccc1NC(=O)c1ccc(Cn2cnc3c(Nc4ccc(-c5ccccn5)cc4)nc(Cl)nc32)cc1 | 41.2 | 30.8 | 73.7 | 69.5 | 11.5 | 18.1 | 
3 | 6.72 | 13.3 | 11.7 | 1.49 |  | 11 | Nc1ccc(F)cc1NC(=O)c1ccc(CNC(=O)/C=C/c2cccnc2)cc1 | 40.6 | 38.2 | 73.4 | 65.7 | 8.36 | 1.73 | Activity (A-375 [12]): 14.2%; Activity (HCT-116 [13]): 3.12%; IC50 (Histone deacetylase 2): 0.0665 µM; Activity (NCI-H460 [14]): 15.1%; Activity (HCT-116 [15]): 0.985%; Activity (HeLa [16]): 0.103%; Activity (HeLa [17]): 1.04%; Activity (A-375 [18]): 49.5%; viability at 2 µM (HeLa [19]): 98.3%; viability at 2 µM (NCI-H460 [20]): 69.6%; Activity (HCT-116 [21]): 54.6%; Activity (HeLa [22]): 0.555%; Activity (NCI-H460 [23]): 0.543%; viability at 2 µM (A-375 [24]): 34.5%; Activity (NCI-H460 [25]): 14.7%; Activity (A-375 [26]): 1.73%; viability at 2 µM (HCT-116 [27]): 41.3%
4 |  |  |  |  | 41.8 |  | Cc1ccc(Nc2nc(Cl)nc3c2ncn3Cc2ccc(/C=C/C(=O)Nc3ccccc3N)cc2)cc1 | 43 | 51.3 | 15 | 0.27 | 33.6 | 31.3 | 

More lines, now with the values behind:

Row | Structure (SMILES) | IC50 (A-375 [2]) [µM] | IC50 (NCI-H460 [3]) [µM] | IC50 (HepG2 [4]) [µM] | IC50 (HCT-116 [8]) [µM] | inhibition (Histone deacetylase 1) [%] | IC50 (HeLa [11]) [µM] | inhibition at 8 µM (HepG2 [1]) [%] | inhibition at 8 µM (NCI-H460 [5]) [%] | inhibition at 8 µM (HCT-116 [6]) [%] | inhibition at 2 µM (HCT-116 [7]) [%] | inhibition at 2 µM (HepG2 [9]) [%] | inhibition at 2 µM (NCI-H460 [10]) [%] | also measured
5 | Nc1ccccc1NC(=O)c1ccc(Cn2cnc3c(NCc4ccccc4)nc(Cl)nc32)cc1 | 5.83 | 11.2 | 7.72 | 1.06 | 76 | 6.77 | 62.8 | 61.2 | 78.3 | 68.3 | 7.55 | 44.7 | 
6 | Nc1ccccc1NC(=O)c1ccc(CNc2nc(Cl)nc3c2ncn3C2CCCC2)cc1 | 2.79 | 5.78 | 3.43 | 0.85 | 90.9 | 3.02 | 74.9 | 57.4 | 80.6 | 75.6 | 54.7 |  | 
7 | Nc1ccccc1NC(=O)c1ccc(Cn2cnc3c(Nc4cccc(Cl)c4)nc(Cl)nc32)cc1 | 6.08 | 6.58 | 9.8 | 2.34 | 61.3 | 11.3 | 66.7 | 67 | 78.4 | 56.2 | 29.9 | 10.3 | 

— ChEMBL document CHEMBL4765302, “Design, synthesis and biological evaluation of novel histone deacetylase1/2 (HDAC1/2) and cyclin-dependent Kinase2 (CDK2) dual inhibitors against malignant cancer” (Eur J Med Chem, 2020)
